Assay outcomes as filed in PubChem.
MsrA inhibitor = bovine MsrA enzyme inhibitors, primary screen, biochemical, absorbance, HTS; Methionine sulfoxide reductase A (Bos taurus); purified bovine MsrA, absorbance read-out; inhibition, % at 15.5 µM; actives 0.75% (n = 360,000); AID 651718, 2012
MsrA act = bovine MsrA enzyme activators, primary screen, biochemical, absorbance, HTS; activation, % at 10.6 µM; purified bovine MsrA, absorbance read-out; actives 0.3% (n = 360,000); AID 602163, 2012; in the data active means activation above about 7.5%
procasp7 counter = procaspase-7 activators, primary screen, counter-screen for procaspase-3 activator project, biochemical, absorbance, HTS, human; actives 0.093% (n = 330,000); recombinant procaspase-7, Ac-DEVD-pNA absorbance 405 nm; D23A/D198A/D206A triple mutant, cannot self-cleave; scale: DMSO 0, 5 µM enzyme 100; activation, % at 8.5 µM;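 active means percent activation above the screen-wide mean plus 3 SD, cut at about 25% in these data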
Target sequence (P55210 whole entry D23A/D198A/D206A): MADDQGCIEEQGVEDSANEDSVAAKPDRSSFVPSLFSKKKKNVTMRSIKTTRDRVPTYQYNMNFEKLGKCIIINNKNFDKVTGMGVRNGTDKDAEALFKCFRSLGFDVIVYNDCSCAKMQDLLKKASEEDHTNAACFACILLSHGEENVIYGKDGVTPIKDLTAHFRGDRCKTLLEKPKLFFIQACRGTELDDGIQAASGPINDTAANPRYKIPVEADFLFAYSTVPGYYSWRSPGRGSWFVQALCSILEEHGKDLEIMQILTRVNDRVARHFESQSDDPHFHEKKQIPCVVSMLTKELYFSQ
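buffer or medium = Zinc-free HEPES/NaCl buffer, pH 7.4 | material = Procaspase-7 triple mutant (PC-7 D3A) | input = 2 µM procaspase-7 mutant as dispensed | signal = Epi-absorbance of released pNA at 405 nm, two timepoints | timing = 1 h preincubation, 2 h reaction | replicates = singlicate compound testing | evaluation = % activation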
procasp3 activ = activators of human procaspase-3 D3A mutant, primary screen, biochemical, absorbance, PC-3 D3A mutant, single concentration | Caspase-3 (Homo sapiens), P42574 | recombinant procaspase-3 D3A, Ac-DEVD-pNA absorbance 405 nm | activation, % at 8.5 µM | actives 0.11% (n = 330,000);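 active means activation above the mean of all tested compounds plus 3 SD, cut at about 21% in these data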
Target sequence (P42574 whole entry D9A/D28A/D175A): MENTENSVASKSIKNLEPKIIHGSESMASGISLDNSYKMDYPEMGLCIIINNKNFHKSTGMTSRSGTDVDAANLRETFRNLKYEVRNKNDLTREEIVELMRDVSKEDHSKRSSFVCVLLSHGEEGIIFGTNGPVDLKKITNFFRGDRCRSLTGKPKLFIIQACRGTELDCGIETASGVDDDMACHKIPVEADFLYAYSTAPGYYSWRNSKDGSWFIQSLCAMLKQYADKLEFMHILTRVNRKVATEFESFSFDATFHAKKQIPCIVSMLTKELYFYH
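material = Procaspase-3 D3A mutant | probe or stimulus = Ac-DEVD-pNA | compound = single dose, 8.5 µM nominal compound, 0.8% DMSO | timing = 1 h preincubation, 2 h reaction | measured by = 405 nm absorbance of p-nitroaniline, reads at 0 and 120 min | benchmarks = DMSO-only low control, 5 µM PC-3 D3A high control | repeats = singlicate, each compound tested once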
Bfl-1 A1 inh = caspase 3/7 activation in MEF A1-2A-BIM cells, primary screen, A1 inhibitor project, cell-based, luminescence, HTS. Caspase-Glo 3/7 luminescence, 3 h; percent of clofoctol response, vehicle zero. caspase activation, % (test concentration not listed). actives 0.066% (n = 330,000);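 active means over half of replicate activation scores above 10%, or exactly half above 10 with the replicate mean above 10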
MsrA inh confirm = bovine MsrA inhibitors, retest, confirmation, biochemical, absorbance, HTS; actives 41% (n = 2,300); purified bovine MsrA, absorbance read-out; shares compounds with MsrA inhibitor; inhibition, % at 15.5 µM;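 further: coupled to thioredoxin reductase with NADPH and selenocystamine and DMSO as substrate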
Of the large screens only hits and unclear results are named; the others gave an inactive call (follow-up assays come after a bar, where shown). In the library only some 1.2% were active in any assay of this set; here they are far more common. Unless noted, no stated cut-off is given here; in the data, active means inhibition above about 4.5%; inactive means the rest.

COC(=O)c1ccc(NC2=CC(=O)CC(C)(C)C2)cc1	MsrA inhibitor 4.9 | MsrA inh confirm 5.0
O=C(O)CSc1nc2sc3c(c2c(=O)n1-c1ccccc1)CCC3	MsrA inhibitor 5.0 | MsrA inh confirm inactive
CCOc1ccc(NC(=O)C2CC(=O)N(CCc3ccc(OC)c(OC)c3)C2)cc1OCC (configuration not stated)	none
COc1ccc(C(=O)N/N=C/c2ccc(OC(=O)c3ccccc3)cc2)cc1	none
COc1ccc(-c2cc(C(=O)N/N=C/c3ccc4c(c3)OCO4)c3ccccc3n2)c(OC)c1	MsrA inhibitor 5.8 | MsrA inh confirm inactive
Cc1ccc(N(C)S(=O)(=O)c2c[nH]c3ccc([N+](=O)[O-])cc23)cc1	MsrA inhibitor 5.8 (no result: Bfl-1 A1 inh) | MsrA inh confirm inactive
C[C@H](O)[C@@H]1CN2CCc3ccc(-c4ccc5c(c4)OCO5)cc3[C@@H]2C[C@@H]1N(C)Cc1cc(Cl)cc(Cl)c1	none (no result: MsrA act, procasp7 counter, procasp3 activ, Bfl-1 A1 inh)
CC(Nc1c([N+](=O)[O-])c(=O)oc2ccccc12)c1ccccc1 (configuration not stated)	MsrA inhibitor 25.2 | MsrA inh confirm 21.3
O=C(Nc1ccc([N+](=O)[O-])cn1)c1cccnc1	none
CCN(CC)S(=O)(=O)c1ccc(N=Cc2c(C)c(C#N)c(=O)n(C)c2O)cc1	MsrA inhibitor 5.1 | MsrA inh confirm 7.3
COc1ccc(-c2cnnc(N/N=C/c3ccc(O)c(OC)c3)n2)cc1	MsrA inhibitor 6.4 | MsrA inh confirm 6.6
COc1ccccc1NC=C1C(=O)OC(C)(C)OC1=O	MsrA inhibitor 5.5 | MsrA inh confirm inactive
CC(=O)c1ccc(N2CCN(C(=O)C(=O)c3cn(CC(=O)N4CCOCC4)c4ccccc34)CC2)cc1	MsrA inhibitor 6.8 (no result: procasp7 counter, procasp3 activ, Bfl-1 A1 inh) | MsrA inh confirm 5.6
Cc1noc(C)c1CSCC(=O)Nc1nc2c(F)cc(F)cc2s1	none
CC(CC(=O)N(C)CC(=O)Nc1ccc(N2CCOCC2)cc1)c1ccccc1 (configuration not stated)	none
[O-][N+]1=c2ccc(Nc3ccccc3)cc2=NC12CCCCC2	MsrA inhibitor 11 | MsrA inh confirm 8.6
O=C(/C=C/c1cccs1)Nc1nncs1	MsrA inhibitor 5.9 | MsrA inh confirm inactive
CCN(c1ccccc1)S(=O)(=O)c1nnc(NC(=O)c2ccco2)s1	MsrA inhibitor 5.9 | MsrA inh confirm 5.3
COc1ccc(CN(C)C(=O)c2cccc(S(=O)(=O)N3CCc4ccccc43)c2)c(OC)c1	none
CC1CC(C)CN(C(=O)c2cc3ccccc3o2)C1 (configuration not stated)	none
COc1cc(OC)c(/C=N/NC(=O)c2ccncc2)cc1Br	MsrA inhibitor 5.2 | MsrA inh confirm inactive
CC(=O)C(=Cc1cccc(C#N)c1)C(=O)c1ccccc1	none (no result: procasp7 counter, procasp3 activ, Bfl-1 A1 inh)
COc1ccc(N2CCN(CCC(O)c3ccc4ccccc4c3)CC2)cc1 (configuration not stated)	none
CCS(=O)(=O)N1CCC(C(=O)NCc2cc(OC)ccc2OC)CC1	none
COc1cc(OC)c(OC)cc1/C=N/NC(=O)c1ccc(=O)n(C)c1	MsrA inhibitor 10.0 | MsrA inh confirm 9.2
COc1cc(/C=N/NC(=O)c2cc(-c3ccccc3Cl)nc3ccccc23)cc(OC)c1O	none
CCOc1cccc(/C=N/Nc2ccc(S(=O)(=O)N(CC)CC)cn2)c1O	none
N#Cc1ccccc1OCC(=O)NCc1ccccc1CN1CCCC1	none
CCN(CC)c1ccc(C=Nc2ccccc2C)c(O)c1	MsrA inhibitor 6.5 | MsrA inh confirm inactive
O=C(O)COc1ccccc1C=NNC(=O)c1ccc(NS(=O)(=O)c2cccs2)cc1	MsrA inhibitor 5.9 | MsrA inh confirm inactive
COc1cc(/C=N/Nc2nc(N3CCCC3)nc(N3CCCC3)n2)ccc1O	MsrA inhibitor 5.2 | MsrA inh confirm inactive
CC1(C)CC(N2CCCC2)=CC(=[N+]2CCCCCC2)C1	MsrA inhibitor 6.7 | MsrA inh confirm 4.9
Cc1ccc(-c2nc(C)sc2CC(=O)OCC(=O)Nc2ccc(F)c(Cl)c2)cc1	none
CC(=O)c1ccc(N/N=C2/CCCNC2=O)cc1	MsrA inhibitor 7.4 | MsrA inh confirm 6.2
COc1ccc2c(C#CCCO)c(-c3ccc(S(C)(=O)=O)cc3)sc2c1	none
Cc1cc(Oc2cccnc2)ccc1NC(=O)Cc1cn(C)c2ccccc12	none (no result: MsrA act, procasp7 counter, procasp3 activ, Bfl-1 A1 inh)
CC(C)N(CCO)Cc1nc(C(c2ccccc2)c2ccccc2)no1	none
O=C(N[C@H](c1cccc(Br)c1)[C@@H]1CCCC=C1c1ccccc1)C(F)(F)F	none (no result: MsrA act, procasp7 counter, procasp3 activ, Bfl-1 A1 inh)
O=C(/C=C/c1cccs1)Nc1nc(-c2ccccc2)cs1	none
Cc1cn([C@H]2C[C@H](O)[C@@H](CCC(=O)NCc3ccc(N(C)C)cc3)O2)c(=O)[nH]c1=O	none (no result: procasp7 counter, procasp3 activ, Bfl-1 A1 inh)
Cc1[nH]c2ccccc2c1/C=N/NC(=O)c1cccc(F)c1	MsrA inhibitor 4.8 | MsrA inh confirm inactive
CCCNC1=C(N(C(C)=O)c2cccc(F)c2)C(=O)c2ccccc2C1=O	MsrA inhibitor 22 | MsrA inh confirm 5.0
COc1cc(OC)c(/C=N/NC(N)=S)cc1Br	MsrA inhibitor 5.3 | MsrA inh confirm inactive
O=C(CC(C(=O)O)C1CCCO1)NCc1ccccc1 (configuration not stated)	none
CC(=O)c1ccc(S(=O)(=O)NC2CC(=O)N(c3ccc(C)c(C)c3)C2)cc1 (configuration not stated)	none
CCc1cccc(C)c1Nc1nc2ccccc2n2cnnc12	MsrA inhibitor 5.4 | MsrA inh confirm inactive
CNS(=O)(=O)c1cccc(C(=O)OCCCOC(=O)c2cccc(S(=O)(=O)NC)c2)c1	none (no result: procasp7 counter, procasp3 activ)
O=c1[nH]ncc(N/N=C\c2cccs2)c1Cl	MsrA inhibitor 9.1 | MsrA inh confirm 6.2
CC1(C)CC(=O)c2sc(NS(=O)(=O)Cc3ccccc3)nc2C1	MsrA inhibitor 5.3 | MsrA inh confirm inactive
COc1ccc(CCNC(=O)C(F)(F)F)cc1S(N)(=O)=O	none (no result: MsrA act, procasp7 counter, procasp3 activ, Bfl-1 A1 inh)
COCC(=O)N1CCN(C(=O)C(=O)c2cccc(C(F)(F)F)c2)CC1	none (no result: MsrA act, procasp7 counter, procasp3 activ, Bfl-1 A1 inh)
Cn1c(SCc2ccccc2)nc(C(F)(F)F)cc1=O	none
Nc1[nH]c(C(=O)c2ccccc2)c(-c2cccc(C(F)(F)F)c2)c1C(=O)NCCc1c[nH]c2ccccc12	none (no result: MsrA act, procasp7 counter, procasp3 activ, Bfl-1 A1 inh)
CN(C)c1ccc(/C=N/NC(=O)CCCO)cc1	MsrA inhibitor 5.9 | MsrA inh confirm inactive
CC(=O)c1cnc(-c2cccc(Cl)c2)s1	none
O=C(NN=Cc1cc(Br)c(O)c(Br)c1)c1ccccc1NS(=O)(=O)c1cccs1	MsrA inhibitor 6.1 | MsrA inh confirm inactive
O=C(/C=C/c1cccs1)Nc1scc(-c2ccccc2)c1C(=O)O	MsrA inhibitor 11.3 (no result: procasp7 counter, procasp3 activ, Bfl-1 A1 inh) | MsrA inh confirm 5.6
